Sampled rows, rich in hits. Any-hit rate of the full collection: about 27%.
CYP2C19 inhib = inhibitors of human CYP2C19 | 96,000 tested, 21% active | inhibition, % at 5 µM | P33261 | AID 778 | CYP2C19 Supersomes, luciferin-H EGE luminescence, 30 min;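 active = CYP2C19 inhibition above a set limit at 5 µM in the primary screen, cut at about 50% in these data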;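 also: plate controls were negative control wells for no effect and 2.5 mM tranylcypromine positive control for full effect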
Target sequence (P33261 whole entry, looked up): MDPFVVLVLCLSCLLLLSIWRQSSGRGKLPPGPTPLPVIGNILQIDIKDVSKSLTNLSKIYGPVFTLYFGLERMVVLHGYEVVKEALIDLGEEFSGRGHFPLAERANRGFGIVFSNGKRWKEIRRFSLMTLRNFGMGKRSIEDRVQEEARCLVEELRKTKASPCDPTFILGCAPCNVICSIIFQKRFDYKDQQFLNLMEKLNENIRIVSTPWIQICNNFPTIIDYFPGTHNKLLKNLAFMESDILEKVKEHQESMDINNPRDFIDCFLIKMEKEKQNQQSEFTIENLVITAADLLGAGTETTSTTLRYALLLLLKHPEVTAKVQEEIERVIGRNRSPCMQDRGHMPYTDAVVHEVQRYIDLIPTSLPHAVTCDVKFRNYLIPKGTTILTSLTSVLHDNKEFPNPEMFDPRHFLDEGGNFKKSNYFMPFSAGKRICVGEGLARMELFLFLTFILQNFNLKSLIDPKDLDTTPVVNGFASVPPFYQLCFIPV
CYP2C19 activ = cytochrome P450 2C19 (human) activation | AID 1025 | recombinant CYP2C19, luciferin-H EGE luminescence; hits give high values; 0 = fully inhibited enzyme, 1 = untreated enzyme | activation factor at 5 µM | 96,000 tested, under 10 active;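 active = activation factor of at least 2 at 5 µM in the primary screen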;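 also: 0 = wells with 2.5 mM tranylcypromine and 1 = vehicle-only wells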
HIV Rev-RRE inh = inhibitors of HIV-1 Rev-RRE RNA interaction | 97,000 tested, 0.79% active | P05866 | AID 704 | inhibition, % at 8 µM | Rev peptide-RRE RNA binding, FRET;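 active = inhibition above the screen-wide mean plus 3 SD, cut at about 35% in these data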;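 also: 0% = median DMSO wells and 100% = median Neomycin B control wells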
Target sequence (P05866 whole entry, looked up): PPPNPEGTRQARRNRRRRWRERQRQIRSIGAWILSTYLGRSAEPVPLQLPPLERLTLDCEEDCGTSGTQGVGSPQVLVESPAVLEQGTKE
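Test system – labelled RRE RNA duplex and labelled Rev peptide · Signal – fluorescein-to-Cy5 FRET, 480 nm excitation · Evaluation – % inhibition of FRET ratio versus controls · Benchmarks – DMSO low control, neomycin B high control · Incubation – 5 min RNA-compound premix plus 15 min binding step, 25 °C · Medium – HEPES pH 7.5 salt buffer with EDTA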
CYP2C9 act = CYP2C9 (human) activation; P11712; activation factor at 5 µM; recombinant CYP2C9, luciferin-H conversion, luminescence; hits give high values; factor 1 = untreated enzyme, 0 = blocked; 96,000 tested, 1.4% active;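 active = activation factor of 2 or more for CYP2C9 at a 5 µM dose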;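 also: 0 = sulfaphenazole-blocked wells and 1 = vehicle-only wells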
Cav32 inh = inhibitors of human Cav3.2 T-type calcium channel; 100,000 tested, 4% active; B-score at 10 µM; O95180; Cav3.2-expressing cells, Fluo-4 calcium fluorescence FDSS; hits give low values;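 active = single-dose well whose peak fluorescence ratio is a statistical outlier from its plate by either plate-standardised score or position-corrected B-score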
CYP2C9 inh = inhibitors of human CYP2C9. 96,000 tested, 20% active. inhibition, % at 5 µM. P11712. CYP2C9 Supersomes, luciferin-H conversion, luminescence. AID 777;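 active = blocking of liver enzyme CYP2C9 beyond about 50% at 5 µM, limit read from the data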
Starred values were filed as active, the others as inactive; [ ] = remark or other dose.

Screening COC(=O)C[C@H]1c2cc(F)ccc2S(=O)(=O)N1c1ccccc1 returned Cav32 inh 0.64.
`C=C1CCN(C(C(=O)OC)C(C)C)S(=O)(=O)c2ccccc21` (stereo not given) gave Cav32 inh 0.23.
`O=C(Nc1ccccc1C(=O)NCCc1ccccc1)c1ccco1` gave CYP2C19 inhib 54*, CYP2C19 activ 0.5, HIV Rev-RRE inh 1, CYP2C9 act 0.3, Cav32 inh 0.45 and CYP2C9 inh 71*.
For Cc1onc(-c2ccccc2)c1-c1nc2ccccc2c(=O)o1 the results were CYP2C19 inhib 51*, CYP2C19 activ 0.5, HIV Rev-RRE inh 11, CYP2C9 act 0.6, Cav32 inh 1.4 and CYP2C9 inh 35.
For O=C(CCN1C(=O)c2ccccc2S1(=O)=O)Nc1nc2c(s1)CCCC2 the results were CYP2C19 inhib 84*, CYP2C19 activ 0.2, HIV Rev-RRE inh 4, CYP2C9 act 0.1, Cav32 inh -2.3 and CYP2C9 inh 88*.
For O=C(Nc1ccccc1N1CCN(C(=O)c2ccc(Cl)cc2)CC1)c1ccc2c(c1)OCO2 the results were CYP2C19 inhib 90*, CYP2C19 activ 0.1, HIV Rev-RRE inh 6, CYP2C9 act 0.2, Cav32 inh -1.4 and CYP2C9 inh 84*.
For CCOCCn1c(SCc2c(F)cccc2Cl)nc2c1c(=O)[nH]c(=O)n2C the results were CYP2C19 inhib 22, CYP2C19 activ 0.8, HIV Rev-RRE inh 0, CYP2C9 act 0.9, Cav32 inh 0.39 and CYP2C9 inh 6.
`CCC(C)(C)NC(=O)CN(Cc1cccs1)C(=O)C(=O)Nc1ccc2c(c1)OCCO2` gave CYP2C19 inhib 46, CYP2C19 activ 0.5, HIV Rev-RRE inh 6, CYP2C9 act 0.3, Cav32 inh -1.2 and CYP2C9 inh 72*.
For CN1CCN(S(=O)(=O)c2ccc(Sc3nc4ccccc4[nH]3)c3nsnc23)CC1 the results were CYP2C19 inhib 22, CYP2C19 activ 0.8, HIV Rev-RRE inh 4, CYP2C9 act 0.6, Cav32 inh 0.41 and CYP2C9 inh 35.
`O=C(O)c1cc(N2C(=O)C3CC=CCC3C2=O)ccc1NCc1cccnc1` (stereo not given) gave CYP2C19 inhib 15, CYP2C19 activ 0.8, HIV Rev-RRE inh 12, CYP2C9 act 0.8 and CYP2C9 inh 19.
`CS(=O)(=O)N(CC(=O)NCc1ccc2c(c1)OCO2)c1ccc(Cl)cc1` gave CYP2C19 inhib 41, CYP2C19 activ 0.6, HIV Rev-RRE inh 2, CYP2C9 act 0.9 and CYP2C9 inh 12.
For COC(=O)c1cccc(NC(=O)c2ccc(S(=O)(=O)N3CCN(C)CC3)cc2)c1 the results were CYP2C19 inhib 32, CYP2C19 activ 0.7, HIV Rev-RRE inh 9, CYP2C9 act 0.7, Cav32 inh 0.86 and CYP2C9 inh 27.
For CC(C)NC(=O)C(=O)NCCc1ccc(Cl)cc1 the results were CYP2C19 inhib 92*, CYP2C19 activ 0.1, HIV Rev-RRE inh -1, CYP2C9 act 1, Cav32 inh -0.29 and CYP2C9 inh 2.
`Cc1ccc(-c2cc(C(F)F)n3ncc(C(=O)Nc4ccc(S(=O)(=O)Nc5ccccc5C)cc4)c3n2)cc1` gave CYP2C19 inhib 6, CYP2C19 activ 0.9, HIV Rev-RRE inh 5, CYP2C9 act 0.2, Cav32 inh -0.86 and CYP2C9 inh 82*.
O=C(c1ccc2c(c1)N(Cc1ccccc1)CCS2)N1CCCCC1 was read as CYP2C19 inhib 17, CYP2C19 activ 0.8, HIV Rev-RRE inh 2, CYP2C9 act 0.9, Cav32 inh -8.3* and CYP2C9 inh 14.
Fc1cc2nc(-c3ccncc3)[nH]c2cc1F was read as CYP2C19 inhib 64*, CYP2C19 activ 0.4, HIV Rev-RRE inh 13, CYP2C9 act 0.5 and CYP2C9 inh 47.
`C=CCOc1ccc(CNc2nn[nH]n2)cc1OC` gave CYP2C19 inhib 81*, CYP2C19 activ 0.2, HIV Rev-RRE inh 1, CYP2C9 act 0.8 and CYP2C9 inh 18.
`O=C(COc1cnc2ccccc2n1)NCCC1=CCCCC1` gave CYP2C19 inhib 55*, CYP2C19 activ 0.5, HIV Rev-RRE inh 0, CYP2C9 act 0.7, Cav32 inh -0.0078 and CYP2C9 inh 28.
For CCOc1ccc(NC(=O)Cn2nnc(-c3ccccc3NC(=O)CC)n2)cc1 the results were CYP2C19 inhib 100*, CYP2C19 activ 0, HIV Rev-RRE inh 5, CYP2C9 act 0.1, Cav32 inh -0.58 and CYP2C9 inh 89*.
Screening CCOC(=O)N1CCC(N2Cc3cccc(C(=O)O)c3C2=O)CC1 returned CYP2C19 inhib 4, CYP2C19 activ 1, CYP2C9 act 0.6, Cav32 inh 0.69 and CYP2C9 inh 38.
`CC(Sc1nc(-c2ccccc2)nc2c1COC(C)(C)C2)C(=O)N1CCOCC1` (stereo not given) gave CYP2C19 inhib 46, CYP2C19 activ 0.5, HIV Rev-RRE inh 9, CYP2C9 act 0.7, Cav32 inh 1.2 and CYP2C9 inh 27.
Screening CC(=O)Nc1cc(C(N)=O)c(Cl)cc1Cl returned CYP2C19 inhib -12, CYP2C19 activ 1.1, HIV Rev-RRE inh 7, CYP2C9 act 1.2, Cav32 inh -1.2 and CYP2C9 inh -16.
Nc1cc(=O)nc(SCC(=O)NC2CCCCC2)n1-c1ccccc1 was read as CYP2C19 inhib -9, CYP2C19 activ 1.1, HIV Rev-RRE inh 7, CYP2C9 act 1.1, Cav32 inh 0.37 and CYP2C9 inh -12.
Screening CC(C)n1c(SCC(=O)c2ccc3c(c2)OCCO3)nc2c1c(=O)n(C)c(=O)n2C returned CYP2C19 inhib 14, CYP2C19 activ 0.9, CYP2C9 act 0.7, Cav32 inh -0.031 and CYP2C9 inh 26.
For CCCCC1=CC2=CC(=O)C(C)(OC(=O)CC)C(=O)C2=CN1CCN1CCOCC1 (stereo not given) the results were Cav32 inh 0.35.
`COc1ccc(NC(=O)NCc2ccncc2)cc1` gave CYP2C19 inhib 31, CYP2C19 activ 0.7, HIV Rev-RRE inh 2, CYP2C9 act 0.4, Cav32 inh 0.063 and CYP2C9 inh 60*.
Cc1ccc(S(=O)(=O)NC(CC(=O)O)c2ccco2)cc1 (stereo not given) was read as CYP2C19 inhib 29, CYP2C19 activ 0.7, HIV Rev-RRE inh 9, CYP2C9 act 1.1, Cav32 inh 0.022 and CYP2C9 inh -6.

Screening results: PubChem, several laboratories
